Data published in ChEMBL document CHEMBL4190397, “Design and Synthesis of Novel and Selective Glycine Transporter-1 (GlyT1) Inhibitors with Memory Enhancing Properties” (J Med Chem, 2018).

Columns and labels:
[1] = biological target: T1, Sodium- and chloride-dependent glycine transporter 1 (Rattus norvegicus, UniProt P28572); assay: Inhibition of GlyT1 in primary rat cortical neurons assessed as reduction in [14C]glycine uptake after 2 hrs by microbeta scintillation counting method
T1 sequence (P28572 whole entry): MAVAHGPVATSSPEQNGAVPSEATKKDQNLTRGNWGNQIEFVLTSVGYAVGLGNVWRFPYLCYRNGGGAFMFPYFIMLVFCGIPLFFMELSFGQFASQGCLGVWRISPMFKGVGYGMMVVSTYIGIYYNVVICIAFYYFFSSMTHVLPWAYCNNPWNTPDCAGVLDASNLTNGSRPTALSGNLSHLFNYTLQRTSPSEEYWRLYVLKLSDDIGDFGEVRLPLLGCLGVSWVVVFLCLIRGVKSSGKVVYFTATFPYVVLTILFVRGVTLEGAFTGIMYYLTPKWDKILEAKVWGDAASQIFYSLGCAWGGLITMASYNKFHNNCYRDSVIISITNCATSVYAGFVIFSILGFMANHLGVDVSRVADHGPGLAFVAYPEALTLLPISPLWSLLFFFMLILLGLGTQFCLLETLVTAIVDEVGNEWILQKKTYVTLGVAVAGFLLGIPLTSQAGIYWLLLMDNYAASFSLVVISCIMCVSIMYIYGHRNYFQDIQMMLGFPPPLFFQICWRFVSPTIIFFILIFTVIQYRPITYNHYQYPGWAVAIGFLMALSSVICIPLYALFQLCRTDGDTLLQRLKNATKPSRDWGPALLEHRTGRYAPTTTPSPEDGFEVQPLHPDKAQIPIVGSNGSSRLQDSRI

Cytochrome P450 2D6 = Cytochrome P450 2D6 (Homo sapiens, UniProt P10635); assay: Inhibition of CYP2D6 in human liver microsomes using dextromethorphan as substrate measured after 10 mins in presence of NADPH by LC-MS/MS analysis
Sequence of Cytochrome P450 2D6 (P10635 whole entry): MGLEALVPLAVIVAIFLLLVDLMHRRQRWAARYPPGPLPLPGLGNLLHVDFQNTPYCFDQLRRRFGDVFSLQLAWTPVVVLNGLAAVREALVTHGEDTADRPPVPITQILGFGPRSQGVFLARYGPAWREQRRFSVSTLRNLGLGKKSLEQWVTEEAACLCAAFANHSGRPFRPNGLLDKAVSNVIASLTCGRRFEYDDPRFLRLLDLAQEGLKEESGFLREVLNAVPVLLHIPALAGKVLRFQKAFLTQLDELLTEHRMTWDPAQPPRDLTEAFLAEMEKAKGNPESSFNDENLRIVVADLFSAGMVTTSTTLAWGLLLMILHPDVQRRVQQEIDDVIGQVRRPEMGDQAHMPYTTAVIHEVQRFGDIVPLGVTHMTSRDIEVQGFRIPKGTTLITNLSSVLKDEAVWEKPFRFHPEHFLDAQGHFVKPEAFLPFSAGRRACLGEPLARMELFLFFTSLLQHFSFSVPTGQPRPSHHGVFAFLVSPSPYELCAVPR

[2] = Plasma concentration in Sprague-Dawley rat at 10 mg/kg, po after 90 mins by LC-MS/MS analysis; assay type: ADME, organism-based
Method in brief: (§1)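 Male SD rats (n=5) given a single oral dose of 10 mg/kg in NMP/PEG400/water (10:50:40). Plasma, total brain and CSF compound concentrations measured 90 min after dosing.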

[3] = Drug uptake in Sprague-Dawley rat brain at 10 mg/kg, po after 90 mins by LC-MS/MS analysis; assay type: ADME, organism-based; conditions: read-out: Drug uptake; method in brief: as §1
[4] = Drug uptake in Sprague-Dawley rat CSF at 10 mg/kg, po after 90 mins by LC-MS/MS analysis; assay type: ADME, organism-based, Cerebrospinal fluid; conditions: read-out: Drug uptake; method in brief: as §1
[5] = Unbound fraction in rat plasma at 1 uM by LC-MS/MS based equilibrium dialysis; assay type: ADME, cell-free
Method in brief: (§2)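 Rat plasma or brain homogenate (1:6 in 0.1 M PBS pH 7.2) spiked to 1.0 µM, in triplicate. Rapid equilibrium dialysis (MWCO 8000) against PBS, shaken at 37 °C for 6 h. Matrix-matched samples quantified by LC-MS/MS. fu = receiver/donor concentration; brain value corrected for homogenate dilution.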

[6] = Unbound fraction in rat brain homogenate at 1 uM by LC-MS/MS based equilibrium dialysis; assay type: ADME, tissue-based; method in brief: as §2
[7] = Free drug level in rat brain homogenate at 1 uM by LC-MS/MS based equilibrium dialysis; assay type: ADME, tissue-based
[8] = Ratio of free drug level in rat brain homogenate at 1 uM to IC50 for inhibition of GlyT1 in primary rat cortical neurons; assay type: tissue-based
Rattus norvegicus [9] = assay: In vivo inhibition of GlyT1 in Sprague-Dawley rat assessed as CSF glycine levels at 10 mg/kg, po administered as single dose measured after 90 mins by LC-MS/MS analysis relative to control; assay type: functional
Method in brief: (§3)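 Male Sprague-Dawley rats (300−400 g, n = 5), fed ad libitum, dosed orally at 10 mg/kg (10 mL/kg) in NMP/PEG400/water (10:50:40), with a vehicle group (n = 5) in each study. CSF (~100 µL) taken under anaesthesia at 90 min. Glycine derivatised with Marfey's reagent, 13C2-15N-glycine internal standard, LC-MS/MS in negative ion mode. Expressed as % of vehicle; 1-way ANOVA.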

Rattus norvegicus [10] = assay: In vivo inhibition of GlyT1 in Sprague-Dawley rat assessed as increase in CSF glycine levels at 10 mg/kg, po administered as single dose measured after 90 mins by LC-MS/MS analysis relative to control; assay type: functional; parameters: scale not given: the % may be the effect or the level left; method in brief: as §3

Structure (SMILES)	IC50 [1] [nM]	IC50 (Cytochrome P450 2D6) [nM]	concentration at […] [2] [nM]	concentration at […] [3] [nM]	concentration at […] [4] [nM]	fraction unbound at 1 µM [5]	fraction unbound at 1 µM [6]	Drug uptake(free) [7] [nM]	Ratio [8]	Activity (Rattus norvegicus [9]) [µM]	Activity (Rattus norvegicus [10]) [%]
C[C@H](Oc1ccc(C#N)cc1C(=O)N1Cc2cn(-c3ccccc3F)nc2C1)C(F)(F)F	108	> 10000									
CS(=O)(=O)c1ccc(OCC2CC2)c(C(=O)N2Cc3cn(-c4ccccc4F)nc3C2)c1	28	> 10000	2140	605	26	0.047	0.017	10.3	0.37	7.6	110
